Columns and labels:
D1-active mutant (E578Q) [1] = molecular target: T1, D1-active mutant (E578Q) (Homo sapiens, UniProt P55072, E578Q); conditions: previous studies of the authors; cited from earlier work
D1-active mutant (E578Q) [2] = molecular target: T1, D1-active mutant (E578Q); experiment: ATPase assay, D1-active Walker B mutant; format: biochemical
Procedure, shortened: (§1)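 Human p97 (WT or the Walker B mutant named), 25 nM monomer, in 50 mM Tris pH 7.4, 20 mM MgCl2, 1 mM EDTA, 0.5 mM TCEP, 0.01% Triton X-100 and 200 μM ATP. An initial 4-dose titration (30, 10, 3.3, 1.1 μM) was run in triplicate, then an 8-dose titration (30 down to 0.04 μM, plus 0). ATPase activity was read with Biomol Green reagent.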

wild-type p97 = wild-type p97 (Homo sapiens, UniProt P55072); experiment: ATPase assay, wild type p97; format: biochemical
Procedure, shortened: as §1

p97-p47 complex [3] = molecular target: T2, p97-p47 complex (Homo sapiens, UniProt P55072); experiment: ATPase assay, p97-p47 complex; format: biochemical
Procedure, shortened: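 The p97-p47 complex was formed by adding p47 to 400 nM final with human p97 at 25 nM monomer. Buffer was 50 mM Tris pH 7.4, 20 mM MgCl2, 1 mM EDTA, 0.5 mM TCEP, 0.01% Triton X-100 and 200 μM ATP. Titrations were 4-dose in triplicate (30–1.1 μM), then 8-dose (30–0.04 μM, plus 0). Activity was detected with Biomol Green reagent.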

D2-active mutant (E305Q) = D2-active mutant (E305Q) (Homo sapiens, UniProt P55072, E305Q); experiment: ATPase assay, D2-active Walker B mutant; format: biochemical
Procedure, shortened: as §1

p97-p47 complex [4] = molecular target: T2, p97-p47 complex; conditions: cited from earlier work; for inhibition of the p97-p47 complex compared to p97 alone, in words: Figure 1 legend, earlier work of the authors; for fold decrease in potency caused by p47 (p97-p47 complex versus p97): previously found by the authors

D2-active mutant (E305Q), sequence (P55072 whole entry E305Q): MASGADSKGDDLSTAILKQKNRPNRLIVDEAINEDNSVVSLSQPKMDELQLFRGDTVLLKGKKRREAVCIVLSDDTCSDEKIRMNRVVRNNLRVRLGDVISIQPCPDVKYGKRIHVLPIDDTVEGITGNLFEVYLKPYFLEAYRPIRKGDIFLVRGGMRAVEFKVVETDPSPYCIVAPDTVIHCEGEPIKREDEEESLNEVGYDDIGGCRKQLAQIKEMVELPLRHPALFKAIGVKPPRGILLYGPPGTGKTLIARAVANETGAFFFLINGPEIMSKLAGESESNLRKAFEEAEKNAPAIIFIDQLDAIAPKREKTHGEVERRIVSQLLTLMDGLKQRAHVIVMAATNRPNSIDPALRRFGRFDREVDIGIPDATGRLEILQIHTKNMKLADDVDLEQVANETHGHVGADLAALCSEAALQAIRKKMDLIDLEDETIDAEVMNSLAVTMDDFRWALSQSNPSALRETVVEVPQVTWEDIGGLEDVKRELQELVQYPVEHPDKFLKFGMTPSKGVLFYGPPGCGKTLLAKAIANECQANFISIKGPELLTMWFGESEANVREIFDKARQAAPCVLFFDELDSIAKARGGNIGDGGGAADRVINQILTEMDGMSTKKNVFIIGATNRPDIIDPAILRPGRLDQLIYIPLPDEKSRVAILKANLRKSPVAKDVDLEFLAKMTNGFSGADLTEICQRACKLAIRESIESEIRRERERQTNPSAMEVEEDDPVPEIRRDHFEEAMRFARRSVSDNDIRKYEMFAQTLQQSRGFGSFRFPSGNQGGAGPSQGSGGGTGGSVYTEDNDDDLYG
T2 sequence (P55072 whole entry): as the sequence (P55072 whole entry E305Q) above, with Q305E counted along it
T2 sequence (Q9UNZ2 whole entry partner): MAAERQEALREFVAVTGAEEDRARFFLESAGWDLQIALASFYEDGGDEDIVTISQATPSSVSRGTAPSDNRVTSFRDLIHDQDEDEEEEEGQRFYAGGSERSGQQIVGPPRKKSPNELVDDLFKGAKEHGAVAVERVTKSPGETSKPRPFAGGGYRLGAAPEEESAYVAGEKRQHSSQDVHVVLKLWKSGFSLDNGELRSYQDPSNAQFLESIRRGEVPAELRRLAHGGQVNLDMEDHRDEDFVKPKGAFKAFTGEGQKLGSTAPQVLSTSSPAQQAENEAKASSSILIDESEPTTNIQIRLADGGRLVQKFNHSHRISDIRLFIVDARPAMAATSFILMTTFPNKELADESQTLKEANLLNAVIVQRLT
T1 sequence (P55072 whole entry E578Q): as the sequence (P55072 whole entry E305Q) above, with Q305E, E578Q counted along it
wild-type p97, sequence (P55072 whole entry): as the sequence (P55072 whole entry E305Q) above, with Q305E counted along it

| SMILES | domain selectivity D1 versus D2, in words (D1-active mutant (E578Q) [1]) | IC50 (D1-active mutant (E578Q) [2]) | fold increase of IC50 against the D1-active mutant (E578Q) compared to WT p97 (D1-active mutant (E578Q) [2]; 200 μM ATP) | IC50 (wild-type p97) | IC50 (p97-p47 complex [3]) | IC50 (D2-active mutant (E305Q)) | fold increase of IC50 against the D2-active mutant (E305Q) compared to WT p97 (D2-active mutant (E305Q); 200 μM ATP) | selectivity toward the D2 domain (D2-active mutant (E305Q); D2 versus D1) | inhibition of the p97-p47 complex compared to p97 alone, in words (p97-p47 complex [4]) | fold decrease in potency caused by p47 (p97-p47 complex versus p97) (p97-p47 complex [4]) | domain selectivity D1 versus D2 (E578Q versus E305Q mutants), in words (D1-active mutant (E578Q) [2]; 8-dose titration, Figure 3 / Table S1) |
| --- | --- | --- | --- | --- | --- | --- | --- | --- | --- | --- | --- |
| c1ccc(CNc2nc(NCc3ccccc3)c3ccccc3n2)cc1 [DBeQ, N2,N4-dibenzylquinazoline-2,4-diamine] | inhibit both the D1 and D2 ATPase domains | 13.1 µM | 2.4 fold | 5.4 µM | 12.3 µM | 7.6 µM | 1.4 fold | 3 fold |  |  |  |
| COc1cccc2c(NCc3ccccc3)nc(-n3c(N)nc4ccccc43)nc12 [ML240] | selectively inhibit D2 |  |  |  |  |  |  |  | less inhibition of the p97-p47 complex | ~ 50 fold |  |
| c1ccc(CNc2nc(N3CCOc4ccccc43)nc3c2CCCC3)cc1 [ML241] | selectively inhibit D2 |  |  |  |  |  |  |  | less inhibition of the p97-p47 complex | ~ 50 fold |  |
| Cc1cc(OCc2nnc(SC3CCCC3)n2-c2cccnc2)ccc1-c1ccc(S(C)(=O)=O)cc1 [NMS-873] | inhibit both the D1 and D2 ATPase domains |  |  |  |  |  |  |  |  |  | inhibited the ATPase activity of both the D1 and D2 domains |
